# Experiments:
# PABPC1 gene, U2OS cells = assay: ChIP of GFP at PABPC1; assay type: cell-based; conditions: % GFP signal/input, three experiments
# Procedure, shortened: (§1)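 Direct ChIP at the PABPC1 gene used two primer positions along the gene in the U2OS AF10 complementation lines. GFP enrichment was expressed as % GFP signal/input. H3K79me2 signal was normalized to total H3 signal. SEM came from three experiments.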
# [1] = tested on: H3K79me2 at the PABPC1 gene, U2OS cells; assay: ChIP of H3K79me2 at PABPC1; assay type: cell-based; conditions: AF10 deleted, normalized to total H3, three experiments
# Procedure, shortened: as §1
# H3(15-34) peptides = assay: Peptide pull-down and ITC of AF10PZP mutants; assay type: binding; conditions: pull-down and ITC assays
# Procedure, shortened: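 Alanine substitutions were made at AF10PZP residues that contact H3T22, H3K23, H3A24, H3R26 and H3K27. GST-AF10PZP (pGEX-6P-1 construct) was used in pull-downs with biotinylated H3(15-34) peptides, and binding was also assessed by ITC.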
# chromatin (U2OS cells) = assay type: cell-based
# Procedure, shortened: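 Lysates from U2OS cells expressing wild-type or mutant GFP-AF10 were biochemically separated into soluble and chromatin-enriched fractions, then Western blotted with the indicated antibodies. Whole cell extract controlled for total AF10 expression, and tubulin and H3 levels controlled for integrity of fractionation.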
# chromatin (HeLa cells) = assay: In situ fractionation, fluorescence microscopy; assay type: cell-based; conditions: detergent treatment prior to fixation, 30–60 cells, three independent fields, two biological replica
# ML2 leukemia cells = assay: Proliferation of ML2 cells; assay type: cell-based; conditions: AF10-depleted ML2 cells; three independent experiments
# Procedure, shortened: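 Growth curves were run on ML2 leukemia cells (MLL-AF6 fusion) carrying control or AF10-targeting sgRNA, either without reconstitution or reconstituted with wild-type AF10 or AF10L107A. SEM came from three independent experiments.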
molecule,measurement,setting,value
"GFP-AF10L107A: AF10 mutant that abolishes H3 binding, involved in both K23 and K27 side-chain recognition (protein, left off: GST, end not stated, kept) MVSSDRPVSLEDEVSHSMKEMIGGCCVCSDERGWAENPLVYCDGHGCSVAVHQACYGIVQVPTGPWFCRKCESQERAARVRCELCPHKDGALKRTDNGGWAHVVCAAYIPEVQFANVSTMEPIVLQSVPHDRYNKTCYICDEQGRESKAATGACMTCNKHGCRQAFHVTCAQFAGLLCEEEGNGADNVQYCGYCKYHFSKLKKSKRGS",occupancy at the PABPC1 gene,"PABPC1 gene, U2OS cells",low relative to wild-type GFP-AF10
same,reconstitution of H3K79me2 signal at PABPC1,[1],but not upon induction of GFP-AF10L107A
same,effect of AF10PZP mutation on binding to H3 peptides,H3(15-34) peptides,abolishes H3 binding
same,AF10 enrichment at chromatin,chromatin (U2OS cells); tetracycline-inducible GFP-AF10,reduced in comparison to wild-type AF10
same,AF10 detected in the soluble fraction,chromatin (U2OS cells); versus wild-type AF10,more mutant being detected in the soluble fraction
same,chromatin-association by in situ fractionation,chromatin (HeLa cells),Decreased chromatin-association
same,reversal of decreased proliferation,ML2 leukemia cells,but not with mutant AF10L107A
